{"data": "Experimental data from different studies", "target": "Serine/threonine-protein kinase DCLK1 (DCLK1, Homo sapiens, UniProt O15075)", "Sequence (O15075 1-740, as in one of the studies)": "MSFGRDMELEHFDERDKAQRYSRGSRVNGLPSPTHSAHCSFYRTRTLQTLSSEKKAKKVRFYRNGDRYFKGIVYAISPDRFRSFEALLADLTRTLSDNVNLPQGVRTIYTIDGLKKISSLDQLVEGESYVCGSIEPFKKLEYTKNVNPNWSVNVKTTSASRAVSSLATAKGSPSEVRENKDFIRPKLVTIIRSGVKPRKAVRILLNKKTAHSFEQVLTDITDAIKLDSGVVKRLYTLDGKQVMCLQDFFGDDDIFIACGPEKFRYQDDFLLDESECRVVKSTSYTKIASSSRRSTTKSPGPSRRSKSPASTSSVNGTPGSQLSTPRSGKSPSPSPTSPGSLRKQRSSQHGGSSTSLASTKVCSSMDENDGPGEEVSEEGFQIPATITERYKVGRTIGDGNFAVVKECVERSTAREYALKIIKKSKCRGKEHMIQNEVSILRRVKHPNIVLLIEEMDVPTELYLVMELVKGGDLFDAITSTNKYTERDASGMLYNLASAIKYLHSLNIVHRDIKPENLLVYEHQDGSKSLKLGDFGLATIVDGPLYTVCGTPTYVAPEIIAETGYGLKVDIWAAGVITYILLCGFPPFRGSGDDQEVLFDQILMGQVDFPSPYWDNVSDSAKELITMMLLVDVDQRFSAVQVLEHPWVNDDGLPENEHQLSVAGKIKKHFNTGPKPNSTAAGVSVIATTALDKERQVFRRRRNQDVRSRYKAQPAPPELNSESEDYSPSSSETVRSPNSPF", "note": "Each line is one published result; the experiments were not run side by side."}
{"effect on": "binding", "method": "competition with immobilised ligand", "tested at": "1 µM", "remaining binding [%]": 70, "Compound": "N[C@@H]1CCN(c2nccc(-c3cnn4ncccc34)n2)C1"}
{"effect on": "cell-free assay", "method": "competition with immobilised ligand", "tested at": "1 µM", "remaining binding [%]": 79, "Compound": "CN([C@@H]1CCc2c(CC(=O)O)c3cc(S(C)(=O)=O)ccc3n2C1)S(=O)(=O)c1ccc(F)cc1"}
{"effect on": "binding", "method": "competition with immobilised ligand", "tested at": "1 µM", "remaining binding [%]": 61, "Compound": "CN(C)c1nccc(-c2cnc3ncccn23)n1"}
{"effect on": "cell-free assay", "method": "competition with immobilised ligand", "tested at": "1 µM", "remaining binding [%]": 85, "Compound": "Cc1c(NC(=O)c2cc(C(N)=O)nc3cc(F)ccc23)c(C(F)(F)F)nn1Cc1ccc(C#N)cc1"}
{"effect on": "binding", "method": "competition with immobilised ligand", "tested at": "1 µM", "remaining binding [%]": 85, "Compound": "C[C@H]1CCN(c2nccc(-c3cnn4ncccc34)n2)C1"}
{"effect on": "cell-free assay", "method": "competition with immobilised ligand", "tested at": "1 µM", "remaining binding [%]": 100, "Compound": "CC(=O)Nc1c(C(C)=O)c(=O)n(C)c2nc(-c3ccc(Cl)cc3Cl)c(-c3ccc(Cl)cc3)cc12"}
{"effect on": "binding", "method": "competition with immobilised ligand", "tested at": "1 µM", "remaining binding [%]": 100, "Compound": "O=C(c1ccc(Nc2ncc(Cl)c(-c3cc4ccccc4s3)n2)cc1)N1CCC(N2CCCC2)CC1"}
{"effect on": "binding", "method": "competition with immobilised ligand", "tested at": "1 µM", "remaining binding [%]": "< 10", "Compound": "COc1cc(N2CCN(C)CC2)ccc1Nc1ncc2c(n1)N(C)c1ccccc1C(=O)N2CC(F)(F)F"}
{"effect on": "binding", "method": "competition with immobilised ligand", "tested at": "1 µM", "remaining binding [%]": 82, "Compound": "F[C@@H]1CCN(c2nccc(-c3cnn4ncccc34)n2)C1"}
{"effect on": "binding", "method": "competition with immobilised ligand", "tested at": "1 µM", "remaining binding [%]": 100, "Compound": "Nc1ncc2c(n1)-c1c([nH]c3ccc(C#CC4CC4)cc13)CCCC2"}
{"effect on": "cell-free assay", "method": "competition with immobilised ligand", "tested at": "1 µM", "remaining binding [%]": 85, "Compound": "CN1CCN(c2cnc3c(C4CCN(C(=O)c5ccc(OC(F)(F)F)cc5N)CC4)ncnc3c2)CC1"}
{"effect on": "binding", "method": "competition with immobilised ligand", "tested at": "50 nM", "remaining binding [%]": 84, "Compound": "C[C@@H]1CN(c2ccc3ncc(-c4ccc5[nH]nc(C6CC6)c5c4)n3n2)C[C@H](C)O1"}
{"effect on": "binding", "method": "competition with immobilised ligand", "tested at": "1 µM", "remaining binding [%]": 88, "Compound": "O=C(NCCCN1CCOCC1)c1ccc(Nc2nccc(-c3cc4ccccc4s3)n2)cc1"}
{"effect on": "cell-free assay", "method": "competition with immobilised ligand", "tested at": "0.1 µM", "remaining binding [%]": 100, "Compound": "Nc1c(C(=O)NCc2ccc(C(=O)NCCCC3CCCCC3)cc2)cnn1-c1ccccc1"}
{"effect on": "binding", "method": "competition with immobilised ligand", "tested at": "1 µM", "remaining binding [%]": 92, "Compound": "COc1cnc(Nc2cccc(S(N)(=O)=O)c2)nc1N1CCN(c2ccccc2)CC1"}
{"effect on": "binding", "method": "competition with immobilised ligand", "tested at": "1 µM", "remaining binding [%]": 79, "Compound": "O=C(Nc1c[nH]nc1C(=O)NC1CCNCC1)c1cc(F)cc(F)c1"}
{"effect on": "binding", "method": "competition with immobilised ligand", "tested at": "1 µM", "remaining binding [%]": 88, "Compound": "CCN1CCN(Cc2ccc(C(=O)Nc3ccc(C)c(Oc4ccc5c(c4)CC(=O)N5)c3)cc2C(F)(F)F)CC1"}
{"effect on": "binding", "method": "competition with immobilised ligand", "tested at": "1 µM", "remaining binding [%]": 90, "Compound": "CN(CCCC(F)(F)F)c1nccc(-c2cnn3ncccc23)n1"}
{"effect on": "cell-free assay", "method": "competition with immobilised ligand", "tested at": "1 µM", "remaining binding [%]": 100, "Compound": "O=C(N1CCS(=O)(=O)CC1)N1C[C@H](c2ccc(OC(F)(F)F)cc2)C[C@H](c2nc(C3CC3)no2)C1"}
{"effect on": "binding", "method": "competition with immobilised ligand", "tested at": "10 µM", "remaining binding [%]": 100, "Compound": "N#Cc1ccccc1CSc1nnc2c(n1)[nH]c1ccccc12"}
{"effect on": "cell-free assay", "method": "competition with immobilised ligand", "tested at": "0.3 µM", "remaining binding [%]": 32, "Compound": "Cc1cc(-c2cc(C(F)(F)F)ccc2O[C@H]2C[C@@]2(CNS(=O)(=O)c2ccc([N+](=O)[O-])cc2)c2ccc(F)cc2F)[nH]n1"}
{"effect on": "cell-free assay", "method": "competition with immobilised ligand", "tested at": "10 µM", "remaining binding [%]": 100, "Compound": "CC(C)(C)c1ccc(-c2nc(CBr)nn2-c2cccc(O)c2)cc1"}
{"effect on": "binding", "method": "competition with immobilised ligand", "tested at": "1 µM", "remaining binding [%]": 56, "Compound": "O=C(NCCCN1CCOCC1)c1ccc(Nc2ncc(Cl)c(-c3ccc(Cl)s3)n2)cc1"}
{"effect on": "binding", "tested at": "1 µM", "remaining binding [%]": 85, "Compound": "CN(c1nccc(-c2cnn3ncccc23)n1)C1CC1"}
{"effect on": "cell-free assay", "method": "competition with immobilised ligand", "tested at": "1 µM", "remaining binding [%]": 90, "Compound": "Cc1nccc(COC(=O)N2C[C@@H]3[C@@H](CNC(=O)c4ccc5[nH]nnc5c4)[C@@H]3C2)n1"}
